Measurements from ChEMBL document CHEMBL1148332, “Mitomycin dimers: polyfunctional cross-linkers of DNA” (2004).

Key:
Tumor Cell line = experiment: In vitro anticancer activity against cultured 60 human tumor cell lines; assay type: functional
Method in brief: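 NCI screen panel of about 60 human tumor cell lines from nine tissue types. GI50 is the concentration causing 50% growth inhibition, reported as the mean-graph midpoint (mean of the individual cell-line GI50 values).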

Nucleic Acid [1] = experiment: Concentration of compound required for cross linking 50% of T-7 DNA, Na2S2O4; assay type: functional
Method in brief: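 T-7 coliphage DNA (100 μM) with drug at 0.5–15 μM in 0.015 M Tris·HCl, pH 7.4, was deaerated and given a 10-fold molar excess of Na₂S₂O₄ for 60 min under argon. Hoechst 33258 (100 nM) fluorescence (ex 355/em 460 nm) was read before and after heating at 95 °C and chilling. Cross-linked fraction was taken relative to a drug-free control; ICL50 is the concentration giving 50% cross-linked DNA.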

Nucleic Acid [2] = experiment: Apparent binding constant against calf thymus DNA was determined; assay type: nucleic-acid assay; settings: Bos taurus
Nucleic Acid [3] = experiment: Concentration of compound required for cross linking 50% T-7 DNA, Acid; assay type: functional
Method in brief: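 T-7 coliphage DNA (100 μM) with drug at 5–200 μM in citrate phosphate buffer, 10 mM Na+, pH 4.0, incubated aerobically 4 h. Diluted into 5 mM Tris/0.5 mM EDTA pH 8.0 with 100 nM Hoechst 33258; fluorescence (ex 355/em 460 nm) read before and after heat denaturation (95 °C, 5 min), ice chill and room-temperature renaturation. Cross-linked fraction computed against drug-free controls; ICL50 = drug concentration giving 50% cross-linked DNA.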

Nucleic Acid [4] = experiment: Concentration of compound required for cross linking 5% of tyrT DNA, Na2S2O4; assay type: functional
Method in brief: (§1)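 The 5'-³²P-labeled 162-bp tyrT DNA fragment (10 ng) was mixed with drug at various concentrations in Tris/EDTA buffer and deaerated with nitrogen. Dithionite was added from a 50 mM stock, and the mix was kept on ice in the dark for 1 h. After ethanol precipitation it was denatured at 94 °C for 4 min and run on an 8% denaturing polyacrylamide gel; cross-linked species were quantified by phosphor screen.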

Nucleic Acid [5] = experiment: Concentration of compound required for cross linking 50% of tyrT DNA, Na2S2O4; assay type: functional; method in brief: as §1
Nucleic Acid [6] = experiment: Compound was tested on efficacy of Cross-Linking of pBR322 DNA, acid at 40 uM; assay type: functional
Method in brief: (§2)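 The 3'-³²P-labeled, EcoRI-linearized pBR322 DNA was incubated with drug in 10 mM sodium phosphate, pH 4, aerobically for 2 h with no reductant. It was heat-denatured in DMSO strand-separation buffer and separated on 1% agarose, and percent cross-linked DNA was quantified by phosphorimaging.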

Nucleic Acid [7] = experiment: Concentration of compound required for cross linking 50% of pBR322 DNA, Na2S2O4; assay type: functional
Method in brief: (§3)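 pBR322 DNA linearized with EcoRI and 3'-end labeled with α-³²P-dATP by Klenow. About 100 ng was mixed with drug at various concentrations in 10 mM sodium phosphate/1 mM EDTA, pH 7.5, argon-deaerated, then reduced with dithionite for 45 min at room temperature. It was then denatured in 30% DMSO strand-separation buffer at 90 °C for 5 min, run on 1% agarose, and the cross-linked fraction quantified by phosphorimaging.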

Nucleic Acid [8] = experiment: Concentration of compound required for cross linking 50% of T-7 DNA, Acid; assay type: functional
Method in brief: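 T-7 coliphage DNA was incubated with drug at 5–200 μM in citrate phosphate, 10 mM Na⁺, pH 4.0, aerobically for 4 h. The cross-linked fraction came from Hoechst 33258 fluorescence (ex 355/em 460 nm) read before and after a 95 °C heat and ice chill, relative to a drug-free control; ICL50 is the drug concentration giving 50% cross-linking.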

Nucleic Acid [9] = experiment: Compound was tested on efficacy of Cross-Linking of pBR322 DNA, acid at 1 uM; assay type: functional; method in brief: as §2
Nucleic Acid [10] = experiment: Compound was tested on efficacy of Cross-Linking of tyrT DNA, acid at >400 uM; assay type: functional
Method in brief: (§4)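 The labeled 162-bp tyrT DNA fragment was incubated with drug in citrate phosphate, pH 4.0, aerobically for 2 h. It was ethanol-precipitated, denatured at 94 °C for 4 min, and resolved on an 8% denaturing polyacrylamide gel at about 55 °C; cross-linked bands were detected by phosphor screen.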

Nucleic Acid [11] = experiment: Compound was tested on efficacy of Cross-Linking of pBR322 DNA, Na2S2O4; assay type: functional; method in brief: as §3
Nucleic Acid [12] = experiment: Compound was tested on efficacy of Cross-Linking of tyrT DNA, acid at a concentration 400 uM; assay type: functional; method in brief: as §4

In the case of `CO[C@@]12[C@H](COC(N)=O)C3=C(C(=O)C(C)=C(N)C3=O)N1C[C@@H]1N[C@@H]12` [MITOMYCIN], the GI50 (Tumor Cell line) is reported as 0.832 µM, the ICL50 (Nucleic Acid [1]) is reported as 10 µM and the K app (Nucleic Acid [2]) is reported as 17000 M⁻¹. The ICL50 (Nucleic Acid [3]) was over 200 µM, the ICL5 (Nucleic Acid [4]) was 55 µM and the ICL50 (Nucleic Acid [5]) was “Infinity”.
In the case of `CO[C@@]12[C@H](COC(N)=O)C3=C(C(=O)C(C)=C(NCCCCCCCCCCCCNC4=C(C)C(=O)C5=C(C4=O)[C@@H](OC(N)=O)[C@@]4(OC)[C@H]6N[C@H]6CN54)C3=O)N1C[C@@H]1N[C@@H]12`, the Cross linking (Nucleic Acid [6]) is reported as 10%, the ICL50 (Nucleic Acid [7]) is reported as 1.7 µM and the GI50 (Tumor Cell line) is reported as 4.47 µM.
For `CO[C@@]12[C@H](COC(N)=O)C3=C(C(O)=C(C)/C(=N\CCCN(C)CCC/N=C4/C(=O)C5=C(C(O)=C4C)N4CC6NC6[C@]4(OC)[C@@H]5COC(N)=O)C3=O)N1C[C@@H]1N[C@@H]12` (some centres not stated), the ICL50 (Nucleic Acid [8]) was 20 µM, the inhibition (Nucleic Acid [9]) was 10% and the ICL50 (Nucleic Acid [7]) was 0.5 µM. The GI50 (Tumor Cell line) was 2.51 µM, the Cross linking (Nucleic Acid [10]) was 1.8% and the ICL50 (Nucleic Acid [1]) was 1.5 µM. It also gave a K app (Nucleic Acid [2]) of 80000 M⁻¹, an ICL5 (Nucleic Acid [4]) of 10 µM and an ICL50 (Nucleic Acid [5]) of 150 µM.
`CO[C@@]12[C@H](COC(N)=O)C3=C(C(=O)C(C)=C(NCCCCNC4=C(C)C(=O)C5=C(C4=O)[C@@H](OC(N)=O)[C@@]4(OC)[C@H]6N[C@H]6CN54)C3=O)N1C[C@@H]1N[C@@H]12` gave an ICL50 (Nucleic Acid [8]) of over 200 µM, a Cross linking (Nucleic Acid [6]) of under 10% and an ICL50 (Nucleic Acid [11]) of 3.8 µM. The GI50 (Tumor Cell line) was 69.2 µM, the Cross linking (Nucleic Acid [12]) was 0.6% and the ICL50 (Nucleic Acid [1]) was 2.6 µM. The K app (Nucleic Acid [2]) was 50000 M⁻¹, the ICL5 (Nucleic Acid [4]) was 20 µM and the ICL50 (Nucleic Acid [5]) was “Infinity”.
